In brackets after ≈: the same amount, converted by molar mass.
How the values were obtained:
[1] = target: T1, Glycogen synthase kinase-3 beta (Homo sapiens, UniProt P49841); experiment: Inhibition of human recombinant GSK3-beta after 1 hr by KinaseGlo luciferase assay
Target sequence in this assay (P49841 whole entry): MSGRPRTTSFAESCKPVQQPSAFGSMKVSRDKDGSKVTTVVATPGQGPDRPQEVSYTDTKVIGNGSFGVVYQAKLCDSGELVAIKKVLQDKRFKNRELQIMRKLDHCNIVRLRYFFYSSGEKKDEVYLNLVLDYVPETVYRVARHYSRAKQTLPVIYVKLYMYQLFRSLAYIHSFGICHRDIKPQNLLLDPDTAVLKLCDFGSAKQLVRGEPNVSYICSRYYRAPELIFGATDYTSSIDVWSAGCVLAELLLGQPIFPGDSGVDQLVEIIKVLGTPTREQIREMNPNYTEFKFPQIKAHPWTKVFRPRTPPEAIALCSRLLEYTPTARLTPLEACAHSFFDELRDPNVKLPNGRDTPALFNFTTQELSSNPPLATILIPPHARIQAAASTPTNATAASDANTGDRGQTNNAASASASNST

[2] = target: T1, Glycogen synthase kinase-3 beta; experiment: Inhibition of GSK3-beta in human HepG2 cells assessed as incorporation of [3H]glucose into glycogen after 3 hrs by liquid scintillation counting; assay type: cell-based
Target sequence in this assay (P49841 whole entry): as above

[3] = target: T1, Glycogen synthase kinase-3 beta; experiment: Inhibition of GSK3-beta in human HepG2 cells assessed as incorporation of [3H]glucose into glycogen at 30 uM after 3 hrs by liquid scintillation counting relative to CHIR99021; assay type: cell-based
Summary of the method: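 Hep G2 cells seeded at 1 × 10^5 per well and cultured 3 days, then serum-starved 3 h in low-glucose DMEM. Compound added at varying concentrations with […] D-[2-3H]glucose (0.3% DMSO final) for 3 h at 37 °C. Cells lysed in KOH, glycogen ethanol-precipitated, and [3H] incorporation counted by scintillation. Efficacy is % of reference at 30 µM; n = 3.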
Target sequence in this assay (P49841 whole entry, looked up): as the sequence (P49841 whole entry) above

Escherichia coli = experiment: Antibacterial activity against Escherichia coli after 18 hrs by microdilution method; assay type: organism-based
Staphylococcus aureus = experiment: Antibacterial activity against Staphylococcus aureus after 18 hrs by microdilution method; assay type: organism-based; conditions: in vitro
[4] = AUC (0 to 25 hrs) in ICR mouse plasma at 300 mg/kg, po; assay type: ADME, organism-based; design: time < 25 hr, dose 300 mg/kg, route oral
[5] = Ratio of drug uptake in ICR mouse liver to ICR mouse plasma at 300 mg/kg, po at 4 hrs; assay type: ADME, organism-based; design: dose 300 mg/kg, route oral
Summary of the method: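 Liver and plasma concentrations measured 4 h after an oral 300 mg/kg dose in ICR mice; ratio given as liver/plasma; means, n = 5–6.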

[6] = AUC in ICR mouse liver at 300 mg/kg, po; assay type: ADME, organism-based; design: dose 300 mg/kg, route oral
Summary of the method: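 ICR mice dosed orally at 300 mg/kg. Liver AUC was calculated from the plasma AUC and the liver-to-plasma concentration ratio at 4 h post-dose. Means, n = 5–6.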

Mus musculus [7] = experiment: Antidiabetic activity in fasted ICR mouse assessed as inhibition of plasma glucose concentration at 300 mg/kg, po administered 30 mins prior to glucose-challenge by oral glucose tolerance test; assay type: functional
Summary of the method: (§1)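 7-week-old ICR mice fasted 15–17 h, dosed orally with compound suspended in 0.3% CMC-Na or with vehicle. Glucose 5 g/kg given orally 30 min later. Tail-vein blood sampled before dosing and at 0, 0.5, 1 and 2 h after the glucose load; plasma glucose measured by glucose C II-test. The summed 0.5 + 1 h glucose values are expressed as % decrease versus vehicle.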

Mus musculus [8] = experiment: Ratio of AUC (0 to 25 hrs) in ICR mouse plasma to AUC in ICR mouse liver at 300 mg/kg, po; assay type: ADME, organism-based; design: dose 300 mg/kg, route oral; conditions: in vivo
Mus musculus [9] = experiment: Antidiabetic activity in fasted ICR mouse assessed as inhibition of plasma glucose concentration at 50 mg/kg, po administered 30 mins prior to glucose-challenge by oral glucose tolerance test; assay type: functional; summary of the method: as §1
Mus musculus [10] = experiment: Antidiabetic activity in fasted ICR mouse assessed as inhibition of plasma glucose concentration at 100 mg/kg, po administered 30 mins prior to glucose-challenge by oral glucose tolerance test; assay type: functional; summary of the method: as §1
Mus musculus [11] = experiment: Antidiabetic activity in fasted ICR mouse assessed as inhibition of plasma glucose concentration at 150 mg/kg, po administered 30 mins prior to glucose-challenge by oral glucose tolerance test; assay type: functional; summary of the method: as §1
Mus musculus [12] = experiment: Antidiabetic activity in po dosed fasted ICR mouse assessed as inhibition of plasma glucose concentration administered 30 mins prior to glucose-challenge by oral glucose tolerance test; assay type: functional, organism-based; summary of the method: as §1

| SMILES | IC50 [1] [nM] | EC50 [2] [nM] | Efficacy [3] [%] | MIC (Escherichia coli) [µM] | MIC (Staphylococcus aureus) [µM] | AUC(0-t) at 25 h [4] [µM·h] | Kp at 4 h [5] | AUC [6] [µM·h] | inhibition in vivo at 300 mg/kg (Mus musculus [7]) [%] | Ratio AUC (Mus musculus [8]) | inhibition in vivo at 50 mg/kg (Mus musculus [9]) [%] | inhibition in vivo at 100 mg/kg (Mus musculus [10]) [%] | inhibition in vivo at 150 mg/kg (Mus musculus [11]) [%] | inhibition (Mus musculus [12]) |
| --- | --- | --- | --- | --- | --- | --- | --- | --- | --- | --- | --- | --- | --- | --- |
| Nc1c(F)c(NCCNc2ccccn2)c2c3c1c(=O)c(C(=O)O)cn3C1(CCCC1)CCO2 | 250 | 13000 | 85 | > 34 | > 34 | – | – | – | – | – | – | – | – | – |
| Nc1c(F)c(NCCNc2ccccn2)c2c3c1c(=O)c(C(=O)O)cn3C1(CCC1)CCN2 | 550 | – | 12 | > 140 | > 140 | – | – | – | – | – | – | – | – | – |
| Nc1c(F)c(NCCNc2ccccn2)c2c3c1c(=O)c(C(=O)O)cn3C1(CCCC1)CO2 | – | 20000 | – | – | – | – | – | – | – | – | – | – | – | – |
| CC1COc2c(NCCNc3ccccn3)c(F)c(N)c3c(=O)c(C(=O)O)cn(c23)C12CCC2 (configuration not stated) | 10 | 1400 | 48 | > 34 | > 34 | 6.8 | 32 | 217 | 13 | – | – | – | – | – |
| CC1CC2(CCC2)n2cc(C(=O)O)c(=O)c3c(N)c(F)c(NCCNc4ccccn4)c(c32)O1 (configuration not stated) | 250 | 2100 | 94 | > 34 | > 34 | – | – | – | – | – | – | – | – | – |
| Nc1c(F)c(NCCNc2ccccn2)c2c3c1c(=O)c(C(=O)O)cn3C1(CCC1)CCO2 | 36 | 3200 | 65 | > 34 | 18 (≈ 8.16 µg/mL) | 24 | 32 | 760 | 31 | 32 | 20 | 32 | 39 | Dose-dependent effect |
| Cc1c[nH]c(-c2cnc(NCCNc3ccc(C#N)cn3)nc2-c2ccc(Cl)cc2Cl)n1 [LADUVIGLUSIB] | – | – | – | – | – | 210 | 3.8 | 820 | – | – | – | – | – | – |
| Cc1cnc(-c2cnc(NCCNc3ccc(C#N)cn3)nc2-c2ccc(Cl)cc2Cl)[nH]1 [LADUVIGLUSIB] | – | – | 100 | – | – | – | – | – | 38 | – | – | – | – | – |
| Nc1c(F)c(NCCNc2ccccn2)c2c3c1c(=O)c(C(=O)O)cn3C1(CCO2)CC1 | 37 | – | 42 | 9 (≈ 3.96 µg/mL) | 5 (≈ 2.2 µg/mL) | – | – | – | – | – | – | – | – | – |

— ChEMBL document CHEMBL1938336, “Quinolone derivatives containing strained spirocycle as orally active glycogen synthase kinase 3β (GSK-3β) inhibitors for type 2 diabetics” (Bioorg Med Chem, 2012)
